Source: ChEMBL document CHEMBL5303300, “EUbOPEN Chemogenomics Library - Multiplex” (2023)
“And” between values parts separate entries of the source, which are not always exact repeats. Equal entries are not always repeated.

Legend:
Type in all cases: toxicity, cell-based
HEK-293T = assay: Multiplex assay against HEK293T; details: human, number of replicates 2
In short: (§1)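 With compound added, live cells were imaged on a CQ1 microscope at 37°C and 5% CO2; staining with Hoechst33342, BioTracker Green Microtubule Cytoskeleton Dye, MitoTracker Red and Annexin V Alexa Fluor 680 had been done at seeding. The CellPathfinder machine-learning gating scheme split cells into Hoechst high-intensity objects or normal cells, normal cells into healthy, pyknosed or fragmented nuclei, and pyknosed cells into mitotic or apoptotic. The tubulin, mitochondrial-mass and membrane-permeability phenotypes are per cents of healthy-nucleus cells.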

U2OS = assay: Multiplex assay against U2OS; details: human, number of replicates 2; in short: as §1
Fibroblast = assay: Multiplex assay against human fibroblast; details: number of replicates 2; in short: as §1
[1] = 12 h, 1 µM, compound concentration 1 uM
[2] = 12 h, 10 µM, compound concentration 10 uM
[3] = 24 h, 1 µM, compound concentration 1 uM
[4] = 24 h, 10 µM, compound concentration 10 uM
[5] = 48 h, 1 µM, compound concentration 1 uM
[6] = 48 h, 10 µM, compound concentration 10 uM

Compound: CS(=O)(=O)c1ccc(C(=O)Nc2ccc(F)c(COc3ccc(Br)cc3CN3CC[C@H](O)C3)c2)c(Cl)c1.O=CO
- Population Apoptotic (%) (HEK-293T; [1]): 55% and 45%
- Population Healthy Nuclei (%) (HEK-293T; [1]): 81% and 82%
- Population Mitotic Cells (%) (HEK-293T; [1]): 44% and 54%
- Population Normal (%) (HEK-293T; [1]): 94% and 93%
- Total Cell Count (HEK-293T; [1]): 519 and 629
- Population Apoptotic (%) (HEK-293T; [2]): 61% and 58%
- Population Healthy Nuclei (%) (HEK-293T; [2]): 87% and 82%
- Population Normal (%) (HEK-293T; [2]): 91% and 88%
- Total Cell Count (HEK-293T; [2]): 484 and 427
- Population Apoptotic (%) (HEK-293T; [3]): 60% and 47%
- Population Healthy Nuclei (%) (HEK-293T; [3]): 80% and 83%
- Population Mitotic Cells (%) (HEK-293T; [3]): 52%
- Population Normal (%) (HEK-293T; [3]): 92% and 93%
- Total Cell Count (HEK-293T; [3]): 796 and 885
- Population Apoptotic (%) (HEK-293T; [4]): 69% and 68%
- Population Healthy Nuclei (%) (HEK-293T; [4]): 85% and 79%
- Population Mitotic Cells (%) (HEK-293T; [4]): 30%
- Population Normal (%) (HEK-293T; [4]): 90% and 91%
- Total Cell Count (HEK-293T; [4]): 489 and 456
- Population Apoptotic (%) (HEK-293T; [5]): 29% and 26%
- Population Healthy Nuclei (%) (HEK-293T; [5]): 83% and 86%
- Population Mitotic Cells (%) (HEK-293T; [5]): 70% and 73%
- Population Normal (%) (HEK-293T; [5]): 89% and 92%
- Total Cell Count (HEK-293T; [5]): 1639 and 1757
- Population Apoptotic (%) (HEK-293T; [6]): 74% and 55%
- Population Healthy Nuclei (%) (HEK-293T; [6]): 82% and 85%
- Population Mitotic Cells (%) (HEK-293T; [6]): 25% and 44%
- Population Normal (%) (HEK-293T; [6]): 86% and 90%
- Total Cell Count (HEK-293T; [6]): 548 and 631
- Population Apoptotic (%) (U2OS; [1]): 60%
- Population Healthy Nuclei (%) (U2OS; [1]): 60% and 82%
- Population Normal (%) (U2OS; [1]): 100%
- Population Pyknosed Nuclei (%) (U2OS; [1]): 10%
- Population Apoptotic (%) (U2OS; [2]): 91% and 68%
- Population Healthy Nuclei (%) (U2OS; [2]): 41% and 73%
- Population Normal (%) (U2OS; [2]): 100% and 98%
- Population Pyknosed Nuclei (%) (U2OS; [2]): 22%
- Population Apoptotic (%) (U2OS; [3]): 77% and 65%
- Population Healthy Nuclei (%) (U2OS; [3]): 62% and 84%
- Population Normal (%) (U2OS; [3]): 100%
- Population Pyknosed Nuclei (%) (U2OS; [3]): 13%
- Population Apoptotic (%) (U2OS; [4]): 71% and 92%
- Population Healthy Nuclei (%) (U2OS; [4]): 61% and 47%
- Population Normal (%) (U2OS; [4]): 98% and 100%
- Population Apoptotic (%) (U2OS; [5]): 100% and 93%
- Population Healthy Nuclei (%) (U2OS; [5]): 67% and 88%
- Population Normal (%) (U2OS; [5]): 100%
- Population Pyknosed Nuclei (%) (U2OS; [5]): 9%
- Population Apoptotic (%) (U2OS; [6]): 94% and 89%
- Population Healthy Nuclei (%) (U2OS; [6]): 23% and 51%
- Population Normal (%) (U2OS; [6]): 97% and 100%
- Population Pyknosed Nuclei (%) (U2OS; [6]): 41% and 39%
- Population Apoptotic (%) (Fibroblast; [1]): 42% and 43%
- Population Fragmented Nuclei (%) (Fibroblast; [1]): 7% and 9%
- Population Healthy Nuclei (%) (Fibroblast; [1]): 63% and 67%
- Population Hoechst High Intensity Objects (%) (Fibroblast; [1]): 0%
- Population Normal (%) (Fibroblast; [1]): 100%
- Total Cell Count (Fibroblast; [1]): 217 and 239
- Population Apoptotic (%) (Fibroblast; [2]): 42% and 43%
- Population Fragmented Nuclei (%) (Fibroblast; [2]): 21%
- Population Healthy Nuclei (%) (Fibroblast; [2]): 50% and 52%
- Population Hoechst High Intensity Objects (%) (Fibroblast; [2]): 0%
- Population Normal (%) (Fibroblast; [2]): 100% and 99%
- Total Cell Count (Fibroblast; [2]): 194 and 258
- Population Apoptotic (%) (Fibroblast; [3]): 42% and 57%
- Population Fragmented Nuclei (%) (Fibroblast; [3]): 10% and 14%
- Population Healthy Nuclei (%) (Fibroblast; [3]): 64% and 69%
- Population Hoechst High Intensity Objects (%) (Fibroblast; [3]): 0%
- Population Normal (%) (Fibroblast; [3]): 100% and 99%
- Total Cell Count (Fibroblast; [3]): 220 and 253
- Population Apoptotic (%) (Fibroblast; [4]): 72% and 81%
- Population Fragmented Nuclei (%) (Fibroblast; [4]): 15%
- Population Healthy Nuclei (%) (Fibroblast; [4]): 62% and 52%
- Population Hoechst High Intensity Objects (%) (Fibroblast; [4]): 0%
- Population Normal (%) (Fibroblast; [4]): 100% and 99%
- Total Cell Count (Fibroblast; [4]): 197 and 255
- Population Apoptotic (%) (Fibroblast; [5]): 71% and 78%
- Population Fragmented Nuclei (%) (Fibroblast; [5]): 18% and 14%
- Population Healthy Nuclei (%) (Fibroblast; [5]): 64% and 73%
- Population Hoechst High Intensity Objects (%) (Fibroblast; [5]): 0%
- Population Normal (%) (Fibroblast; [5]): 99%
- Total Cell Count (Fibroblast; [5]): 244 and 243
- Population Apoptotic (%) (Fibroblast; [6]): 88%
- Population Fragmented Nuclei (%) (Fibroblast; [6]): 20% and 15%
- Population Healthy Nuclei (%) (Fibroblast; [6]): 58% and 63%
- Population Hoechst High Intensity Objects (%) (Fibroblast; [6]): 0%
- Population Normal (%) (Fibroblast; [6]): 100% and 98%
- Total Cell Count (Fibroblast; [6]): 178 and 242
